Bioassay records (PubChem BioAssay)
OX1R antag-1 – OX1R (human) antagonism; 330,000 tested, 1.8% active; OX1R-expressing cells, FRET antagonist read-out; O43613; inhibition, % at 6.6 µM; in the data active means inhibition mostly above about 38%, no sharp cut-off; inactive means mostly below about 40%
CHO parental Ca – counter-screen for OX1R antagonists: effect in parental CHO cells; parental CHO-K1, ATP-induced calcium, Fluo-8 fluorescence; inhibition, % at 5.6 µM; 330,000 tested, 0.63% active; AID 463079;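 active means inhibition above that plate's mean sample inhibition plus 3 SD, cut at about 26% in these data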
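Test system: untransfected parental CHO cell line. Compound: one dose, 5.6 µM nominal. Detection: intracellular calcium via Fluo-8 no-wash fluorescent dye. Measure: % inhibition. Benchmarks: ATP-challenged DMSO wells low, unchallenged DMSO wells high.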
V1R ag counter – activates human V1a receptor in oxytocin agonist counter-screen; 320,000 tested, 0.25% active; P37288; activation, % at 3 µM; AID 2797; CHO-V1R cells, Fluo-8 calcium fluorescence, agonist mode; 0% DMSO, 100% 3 nM vasopressin;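 active means activation above the mean activation of all tested compounds plus 3 SD, per screening run, cut at about 20% in these data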;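 further: signal is peak over basal fluorescence ratio across a 100 second FLIPR read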
Target sequence (P37288 whole entry, looked up): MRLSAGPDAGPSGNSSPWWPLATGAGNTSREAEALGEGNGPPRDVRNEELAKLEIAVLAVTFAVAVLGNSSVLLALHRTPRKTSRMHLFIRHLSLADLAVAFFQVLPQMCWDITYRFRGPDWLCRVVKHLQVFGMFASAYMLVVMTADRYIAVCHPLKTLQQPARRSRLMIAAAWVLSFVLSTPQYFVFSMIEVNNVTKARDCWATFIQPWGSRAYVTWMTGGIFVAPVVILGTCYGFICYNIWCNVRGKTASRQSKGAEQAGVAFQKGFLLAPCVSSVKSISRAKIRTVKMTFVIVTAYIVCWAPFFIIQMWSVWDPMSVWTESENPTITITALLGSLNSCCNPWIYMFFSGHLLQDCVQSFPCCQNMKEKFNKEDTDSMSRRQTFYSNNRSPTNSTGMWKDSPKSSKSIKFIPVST
OXTR agonist – human OXTR agonism | activation, % at 3 µM | CHO-OTR cells, Fluo-8 calcium fluorescence; normalized: DMSO 0%, oxytocin 100% | P30559 | 320,000 tested, 0.32% active;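 active means activation above the mean of all tested compounds plus 3 SD, cutoff set per screening run, cut at about 20% in these data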;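 further: peak over basal fluorescence ratio from a 100 s FLIPR kinetic read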
OX1R antag-2 – antagonists of human orexin 1 receptor. CHO/OX1R cells, Fluo-8 calcium fluorescence, orexin A. AID 434989. inhibition, % at 5 µM. 330,000 tested, 0.43% active;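 active means inhibition above its plate's threshold, mean inhibition of all tested compounds on the plate plus 3 SD, cut at about 37% in these data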
OXTR potentiator – potentiates the human oxytocin receptor response | activation, % at 3 µM | CHO-OTR cells, Fluo-8 calcium fluorescence, potentiator mode; 0% = oxytocin EC15, 100% = EC100 | P30559 | 320,000 tested, 0.061% active;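 active means activation above that plate's cutoff, the mean activation of tested compounds plus 3 SD, cut at about 6.6% in these data, passing the limit was not always enough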
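Replication – single well per compound, singlicate · Assay system – CHO cell line stably expressing human OTR · Timing – 6 min pre-incubation, 100 s read · Measure – normalized max/min fluorescence ratio, % activation · Doses – 3.0 µM, one dose · Detection – Fluo-8 calcium dye fluorescence · Probe or stimulus – oxytocin near EC15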
OX1R HTRF conf – OX1R (human) antagonism, HTRF confirmed | shares compounds with OX1R antag-1 | OX1R-expressing cells, HTRF antagonist assay | inhibition, % at 6.6 µM | 1,800 tested, 49% active | AID 492964; in the data active means inhibition above about 55%;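 further: CHO cells expressing OX1R stimulated with orexin A at about EC80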
CHO-K1 HTRF – signal in parental CHO-K1 cells, OX1R antagonist counter-screen; shares compounds with OX1R antag-1; inhibition, % at 6.6 µM; 1,800 tested, 48% active; HTRF counterscreen; in the data active means inhibition above about 17%
A number is an active result; n = inactive; x = no result given. Compounds with a hit are over-represented: about 2.7% of the library has one in this group of screens.

SMILES	OX1R antag-1	CHO parental Ca	V1R ag counter	OXTR agonist	OX1R antag-2	OXTR potentiator	OX1R HTRF conf	CHO-K1 HTRF
COc1ccc(CN(C)C(=O)c2ccc(NS(=O)(=O)c3ccc(F)cc3)cc2)c(OC)c1	n	n	n	n	n	n	x	x
COc1cc(CNCCSc2nnnn2C)cc(Br)c1OCc1ccccc1F	95	n	n	n	n	n	n	n
COc1cccc(C(=O)OCC(=O)Nc2nnc(-c3ccccc3)o2)c1	n	n	n	n	n	n	x	x
O=C(CNC(=O)c1ccc(Br)cc1)NCC(=O)OCC(=O)c1ccc([N+](=O)[O-])cc1	87	n	n	n	n	n	n	50
CCOC(=O)c1ccc(CNCc2ccccc2)cc1	80	n	n	n	n	n	n	n
CCn1c2ccccc2c2cc(NC(=O)c3ccc(C)c([N+](=O)[O-])c3)ccc21	77	n	n	n	n	n	88	n
CSc1nnc(-c2ccc(F)cc2)o1	n	n	n	n	n	n	x	x
O=C(CN1CCOCC1)Nc1cc([N+](=O)[O-])ccc1Cl	79	n	n	n	n	n	n	35
O=C(Nc1sc2c(c1C(=O)NCC(O)CO)CCCC2)c1ccccc1 (configuration not stated)	n	n	n	n	n	n	x	x
O=C(CCNS(=O)(=O)c1cccc2nsnc12)N1CCN(c2ccccn2)CC1	127.3	n	n	n	n	n	n	22.6
COC(=O)c1ccc(SCC(=O)NC2CCCC2)c([N+](=O)[O-])c1	n	n	n	n	n	n	x	x
CC(=O)c1cccc(NC(=O)CCS(=O)(=O)c2cccc3nsnc23)c1	89	n	n	n	n	n	n	25
O=C1SCCC1NS(=O)(=O)c1ccc([N+](=O)[O-])cc1 (configuration not stated)	96	n	n	n	n	26	n	24
COc1cc2c(cc1OC)CN(C(=O)CN1C(=O)c3ccc([N+](=O)[O-])cc3C1=O)CC2	98	n	n	n	n	n	n	37
O=C1c2cc(S(=O)(=O)NCCO)ccc2-c2ccc(S(=O)(=O)NCCO)cc21	79	n	n	n	n	n	61	64
Cc1c(Cl)cccc1NC(=O)c1cc(-c2ccccc2O)n[nH]1	81	n	n	n	n	n	n	n
O=C(CSc1ccccn1)N/N=C/c1cccc([N+](=O)[O-])c1	n	n	n	n	n	n	x	x
O=C(Nc1cccnc1)c1ccc(COc2ccccc2Br)o1	n	n	n	n	n	n	x	x
N#Cc1ccc(NCC(=O)Nc2ccc(S(=O)(=O)N3CCCCC3)cc2)cc1	n	n	n	n	n	n	x	x
O=C1NC2(Nc3ccccc31)C(=O)Nc1ccccc12 (configuration not stated)	80	n	n	n	n	n	n	n
Cc1nn(CC(=O)NCCCN2CC(C)CC(C)C2)c(=O)c2cccn12 (configuration not stated)	n	n	n	n	n	n	x	x
COC(=O)Cn1c(=N)n(CCN2CCCCC2)c2ccccc21	96	n	n	n	n	n	n	n
COc1c(C)cc(C(=O)C2CCCN(C(=O)c3ccc4cc[nH]c4c3)C2)cc1C (configuration not stated)	82.4	n	n	n	n	n	71.9	n
CCN1CCN(c2ccc(S(=O)(=O)N3CCOCC3)cc2NC(=O)C(C)Oc2ccc(F)cc2)CC1 (configuration not stated)	n	n	n	n	n	n	x	x
COCCNC(=O)COC(=O)c1ccc(OCC(=O)Nc2ccccc2OC)c(OC)c1	n	n	n	n	n	n	x	x
O=C(O)c1cccc2c1C(=O)c1cccc3snc-2c13	88	n	n	n	n	n	55	78
COc1ccc2oc3ccccc3c(=O)c2c1	n	n	n	n	n	n	x	x
O=c1c2cc(Br)ccc2nc(-c2ccc(Cl)cc2)n1O	n	n	n	n	n	n	x	x
